Measurements published in ChEMBL document CHEMBL4017549, “Structural Basis of Inhibition of ERα-Coactivator Interaction by High-Affinity N-Terminus Isoaspartic Acid Tethered Helical Peptides” (J Med Chem, 2017).
Activity calls are given as the source filed them. The calls are words filed in the database; no cut-off is given here. Bridge positions count the residues as written; N and C are the ends. Square brackets hold non-standard residues; d marks the D form. Side chains are listed from the residue outwards. Peptide text beside a SMILES is read from it. * marks the point of attachment. ξ: configuration not given here. FITC = O=C1OC2(c3ccc(O)cc3Oc3cc(O)ccc32)c2ccc(NC(=S)*)cc21; ξtBuAla = CC(C)(C)CC(N)C(=O)O; ξD = NC(CC(=O)O)C(=O)O; ξDap = NCC(N)C(=O)O; βAla = NCCC(=O)O

Columns and labels:
MCF7 [1] = assay: Cytotoxicity against human MCF7 cells assessed as cell viability up to 100 uM after 24 hrs by MTT assay; format: functional, cell-based
How it was run: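 MTT read-out. 5000−10000 cells/well seeded overnight in their own medium: MCF7 and MCF10A in DMEM with phenol red, 10% FBS, 37 °C, 5% CO2; T47D in RPMI1640 with insulin and 10% FBS; MDA-MB-231 in L-15, 10% FBS, no CO2. Serial peptide dilutions or DMSO for 20 h at 37 °C, then MTT 4 h more; formazan in DMSO, A570.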

MCF7 [2] = assay: Cytotoxicity against human MCF7 cells assessed as reduction in cell viability at 1 uM after 24 hrs by MTT assay relative to control; format: cell-based; settings: mcf7, 24 h
MCF7 [3] = assay: Cytotoxicity against human MCF7 cells assessed as reduction in cell viability at 5 uM after 24 hrs by MTT assay relative to control; format: cell-based; settings: mcf7, 24 h
[4] = target: T1, Estrogen receptor (Homo sapiens) (UniProt P03372); assay: Inhibition of recombinant human GFP-fused ERalpha LBD (301 to 553 residues) expressed in human […] cells assessed as downregulation of 17beta-estradiol-induced transcription at 5 uM preincubated for 4 hrs followed by E2 addition measured after 20 hrs by dual luciferase reporter gene assay; format: cell-based
T1 sequence (whole entry): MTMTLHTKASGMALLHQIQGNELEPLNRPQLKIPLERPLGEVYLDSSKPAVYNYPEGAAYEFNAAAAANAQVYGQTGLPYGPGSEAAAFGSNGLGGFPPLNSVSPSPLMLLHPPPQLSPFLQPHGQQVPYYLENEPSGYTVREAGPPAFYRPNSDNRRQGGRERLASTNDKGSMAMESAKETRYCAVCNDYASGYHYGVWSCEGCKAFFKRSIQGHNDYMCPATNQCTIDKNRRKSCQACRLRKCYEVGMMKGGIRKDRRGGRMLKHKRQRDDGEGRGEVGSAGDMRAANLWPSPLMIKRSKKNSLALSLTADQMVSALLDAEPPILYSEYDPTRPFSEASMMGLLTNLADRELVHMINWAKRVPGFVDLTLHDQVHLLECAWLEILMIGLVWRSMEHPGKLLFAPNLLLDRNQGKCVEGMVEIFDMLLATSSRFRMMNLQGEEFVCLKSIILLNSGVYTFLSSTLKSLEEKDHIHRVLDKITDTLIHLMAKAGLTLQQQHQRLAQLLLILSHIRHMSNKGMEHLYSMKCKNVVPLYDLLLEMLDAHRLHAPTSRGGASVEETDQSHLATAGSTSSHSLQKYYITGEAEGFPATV
How it was run: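 U2OS cells in phenol red-free DMEM with 10% charcoal-stripped FBS, transfected 4 h with pEGFP-C1-ERα, 3XERE firefly luciferase reporter and pRL-TK Renilla plasmids. Peptides for 4 h, then 10 nM E2 or DMSO for 20 h. Lysates read by dual-luciferase; firefly normalized to Renilla, then to DMSO-treated control. SEM from more than two independent experiments.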

[5] = target: T1, Estrogen receptor (Homo sapiens); assay: Inhibition of ERalpha in human MCF7 cells assessed as downregulation of 17beta-estradiol-mediated pS2 mRNA expression at 5 uM preincubated for 4 hrs followed by 17beta-estradiol addition measured after 16 hrs by quantitative RT-PCR analysis; format: cell-based
How it was run: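 MCF-7 cells hormone-depleted 72 h in phenol red-free DMEM with 5% charcoal-treated serum, given peptides or DMSO for 4 h, then 100 nM 17β-estradiol or DMSO for 16 h. pS2 mRNA measured by quantitative RT-PCR, normalized to β-actin. Three independent experiments, mean ± SEM.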

MCF7 [6] = assay: Cytotoxicity against human MCF7 cells assessed as cell viability at 20 uM after 24 hrs by MTT assay; format: functional; settings: MCF7, 24 h, read-out: Activity
Homo sapiens [7] = species on record: Homo sapiens; assay: Selectivity ratio of Kd for recombinant human GST-tagged VDR LBD (156 to 453 residues) to Kd for recombinant human ERalpha LBD (301 to 553 residues)
How it was run: (§1)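 Ratio of KD values, each from fluorescence polarization of 10 nM FITC-peptide titrated with the respective LBD after 40 min in the dark at 298 K, with the matching ligand in buffer (10 μM 17β-estradiol, progesterone or vitamin D3).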

[8] = Drug uptake in human U2OS cells assessed per million cells at 5 uM after 3 hrs by FACS analysis; format: ADME, cell-based
How it was run: (§2)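 Adherent cells seeded overnight, then exposed to 5 μM FITC-labelled peptide or DMSO in FBS-free medium, 3 h, 37 °C. After PBS washes (three), about 10000 cells per sample analysed by flow cytometry; mean cellular fluorescence intensity calculated. More than two independent experiments, SEM.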

Estrogen receptor = target: T2, Estrogen receptor (Homo sapiens, UniProt P03372); assay: Binding affinity to recombinant human GFP-fused ERalpha LBD (301 to 553 residues) expressed in Escherichia coli BL21(DE3) after 40 mins in presence of 17beta-estradiol by fluorescence polarization assay
T2 sequence (P03372 whole entry): T1 sequence (whole entry)

[9] = Drug uptake in human MCF7 cells assessed per million cells at 5 uM after 3 hrs by FACS analysis; format: ADME, cell-based; settings: mcf7, 3 h; how it was run: as §2
[10] = target: T1, Estrogen receptor (Homo sapiens); assay: Binding affinity to recombinant human GFP-fused ERalpha LBD (301 to 553 residues) expressed in Escherichia coli BL21(DE3) in presence of ERalpha inhibitor 4-hydroxytamoxifen by ITC
How it was run: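 ITC at 25 °C. 50 μM peptide injected in 2 μL steps into 5 μM ERα LBD in 50 mM Tris pH 8.0, 150 mM NaCl, 1 mM TCEP containing 0.1 mM 4-hydroxytamoxifen instead of estradiol. Isotherm fitted.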

Estrogen receptor beta = Estrogen receptor beta (Homo sapiens, UniProt Q92731); assay: Binding affinity to recombinant human GFP-fused ERbeta LBD (259 to 498 residues) expressed in Escherichia coli BL21(DE3) after 40 mins in presence of 17beta-estradiol by fluorescence polarization assay
Sequence of Estrogen receptor beta (Q92731 whole entry, the tested form may be a part): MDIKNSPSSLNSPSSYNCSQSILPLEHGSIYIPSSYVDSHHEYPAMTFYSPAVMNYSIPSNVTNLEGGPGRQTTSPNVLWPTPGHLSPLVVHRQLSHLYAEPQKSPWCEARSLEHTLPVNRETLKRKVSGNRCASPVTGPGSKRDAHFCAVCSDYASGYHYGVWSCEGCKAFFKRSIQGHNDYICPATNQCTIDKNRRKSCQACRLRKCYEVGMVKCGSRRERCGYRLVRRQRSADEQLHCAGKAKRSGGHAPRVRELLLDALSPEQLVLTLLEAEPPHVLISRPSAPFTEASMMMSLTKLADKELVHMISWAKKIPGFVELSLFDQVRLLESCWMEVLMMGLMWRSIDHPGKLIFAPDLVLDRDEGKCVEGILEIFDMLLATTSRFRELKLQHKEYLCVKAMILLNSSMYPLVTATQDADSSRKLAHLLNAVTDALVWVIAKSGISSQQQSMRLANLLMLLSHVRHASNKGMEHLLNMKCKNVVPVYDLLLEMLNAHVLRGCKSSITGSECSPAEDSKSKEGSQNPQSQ
How it was run: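 FITC-labelled peptide at 10 nM final, titrated with increasing purified LBD (ERβ LBD carrying C334S, C369S, C481S) in 20 mM Tris-HCl pH 8.0, 150 mM NaCl, 5% glycerol, 1 mM TCEP with 10 μM 17β-estradiol. Incubated 40 min in the dark, polarization read at 298 K (ex 480/em 535 nm). KD from nonlinear regression of polarization versus protein concentration.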

Homo sapiens [11] = species on record: Homo sapiens; assay: Selectivity ratio of Kd for recombinant human GST-tagged PGR LBD ([…] residues) to Kd for recombinant human ERalpha LBD (301 to 553 residues); how it was run: as §1
Homo sapiens [12] = species on record: Homo sapiens; assay: Selectivity ratio of Kd for recombinant human ERbeta LBD (259 to 498 residues) to Kd for recombinant human ERalpha LBD (301 to 553 residues); how it was run: as §1
Vitamin D3 receptor = target: T3, Vitamin D3 receptor (Homo sapiens, UniProt P11473); assay: Binding affinity to recombinant human GST-tagged VDR LBD (156 to 453 residues) expressed in Echerichia coli BL21 star (DE3) after 40 mins in presence of vitamin D3 by fluorescence polarization assay
T3 sequence (P11473 whole entry): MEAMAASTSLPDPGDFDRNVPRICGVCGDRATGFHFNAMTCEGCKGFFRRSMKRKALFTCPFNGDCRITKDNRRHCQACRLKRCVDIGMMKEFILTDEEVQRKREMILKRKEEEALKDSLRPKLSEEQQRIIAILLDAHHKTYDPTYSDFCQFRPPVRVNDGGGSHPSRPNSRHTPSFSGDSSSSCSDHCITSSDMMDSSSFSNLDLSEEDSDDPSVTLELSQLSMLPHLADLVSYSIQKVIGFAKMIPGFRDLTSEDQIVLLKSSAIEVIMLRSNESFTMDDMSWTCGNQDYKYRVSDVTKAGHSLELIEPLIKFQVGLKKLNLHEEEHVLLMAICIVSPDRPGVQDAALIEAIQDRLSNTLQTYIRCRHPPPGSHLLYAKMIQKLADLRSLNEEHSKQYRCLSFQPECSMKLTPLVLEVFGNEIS
How it was run: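 GST-VDR LBD titrated into 10 nM final FITC-labelled peptide in 20 mM Tris-HCl pH 8.0, 150 mM NaCl, 5% glycerol, 1 mM TCEP containing 10 μM vitamin D3. 40 min dark incubation, polarization at 298 K (ex 480/em 535 nm). KD by nonlinear regression.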

[13] = Drug uptake in human MCF7 cells at 5 uM after 3 hrs in presence of 10 nM E2 by DAPI-staining based confocal laser scanning microscopic analysis; settings: mcf7, 3 h
Progesterone receptor = target: T4, Progesterone receptor (Homo sapiens, UniProt P06401); assay: Binding affinity to recombinant human GST-tagged PGR LBD (678 to 933 residues) expressed in Escherichia coli BL21 star(DE3) after 40 mins in presence of progesterone by fluorescence polarization assay
T4 sequence (P06401 whole entry): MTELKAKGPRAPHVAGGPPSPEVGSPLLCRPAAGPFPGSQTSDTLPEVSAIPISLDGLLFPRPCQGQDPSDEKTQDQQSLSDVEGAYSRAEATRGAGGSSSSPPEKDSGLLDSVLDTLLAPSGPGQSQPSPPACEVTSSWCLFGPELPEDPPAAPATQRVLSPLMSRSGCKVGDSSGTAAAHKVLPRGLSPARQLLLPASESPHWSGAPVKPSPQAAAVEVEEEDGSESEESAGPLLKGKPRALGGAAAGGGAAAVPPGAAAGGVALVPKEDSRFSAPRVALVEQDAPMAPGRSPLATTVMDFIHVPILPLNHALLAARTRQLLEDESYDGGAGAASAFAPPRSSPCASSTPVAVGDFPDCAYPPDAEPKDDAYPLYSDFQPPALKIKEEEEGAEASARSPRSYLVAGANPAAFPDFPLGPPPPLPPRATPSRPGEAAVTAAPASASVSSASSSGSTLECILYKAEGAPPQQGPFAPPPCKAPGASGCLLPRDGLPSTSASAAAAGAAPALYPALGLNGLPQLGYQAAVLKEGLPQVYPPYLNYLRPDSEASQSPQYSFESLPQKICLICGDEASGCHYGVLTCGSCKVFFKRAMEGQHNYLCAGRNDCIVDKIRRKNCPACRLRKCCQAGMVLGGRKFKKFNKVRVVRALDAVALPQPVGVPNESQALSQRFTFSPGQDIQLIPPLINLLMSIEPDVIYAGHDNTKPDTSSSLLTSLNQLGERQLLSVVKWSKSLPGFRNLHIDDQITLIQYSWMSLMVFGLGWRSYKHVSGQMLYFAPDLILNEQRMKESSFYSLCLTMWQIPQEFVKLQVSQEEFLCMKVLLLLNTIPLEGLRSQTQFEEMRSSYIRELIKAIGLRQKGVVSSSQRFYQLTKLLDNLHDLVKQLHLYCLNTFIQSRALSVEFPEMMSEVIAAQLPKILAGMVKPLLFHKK
How it was run: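 FITC-labelled peptide at 10 nM final with increasing GST-PgR LBD in 20 mM Tris-HCl pH 8.0, 150 mM NaCl, 5% glycerol, 1 mM TCEP plus 10 μM progesterone. 40 min dark incubation, polarization at 298 K (ex 480/em 535 nm). KD by nonlinear regression against protein concentration.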

[14] = target: T1, Estrogen receptor (Homo sapiens); assay: Binding affinity to recombinant human GFP-fused ERalpha LBD (301 to 553 residues) expressed in Escherichia coli BL21(DE3) in presence of 17beta-estradiol by ITC
How it was run: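 ITC at 25 °C. 2 μL injections of 50 μM peptide into 5 μM ERα LBD in 50 mM Tris pH 8.0, 150 mM NaCl, 1 mM TCEP, 0.1 mM 17β-estradiol. Binding isotherm fitted for affinity.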

CC/C(=C(\c1ccccc1)c1ccc(OCCN(C)C)cc1)c1ccccc1 [TAMOXIFEN]
Activity (MCF7 [1]): Active | Activity (MCF7 [2]): < 20% | Activity (MCF7 [3]): < 20%

CC[C@H](C)[C@@H]1NC(=O)C(NC(=O)[C@H](CCCNC(=N)N)NC(=O)CCNC(=O)[C@H](Cc2c[nH]c3ccccc23)NC(C)=O)CNC(=O)C(CC(=O)N[C@@H](CCC(N)=O)C(=O)NC(CC(C)(C)C)C(=O)N[C@@H](CCCNC(=N)N)C(=O)NC(CC(C)(C)C)C(N)=O)NC(=O)C(CC(C)(C)C)NC1=O (stereo partly drawn) (Ac-W[βAla]R[ξDap]I[ξtBuAla][ξD]([Gln-ξtBuAla-Arg-ξtBuAla-NH2]); lactam 4-C)
inhibition [4]: inactive | inhibition [5]: inactive | viability at 20 µM (MCF7 [6]): 79.2%

CC[C@H](C)[C@H](NC(=O)[C@H](CCCCN)NC(=O)[C@H](Cc1cnc[nH]1)NC(=O)CCNC(=S)Nc1ccc2c(c1)C(=O)OC21c2ccc(O)cc2Oc2cc(O)ccc21)C(=O)N[C@@H](CC(C)C)C(=O)N[C@@H](Cc1cnc[nH]1)C(=O)N[C@@H](CCCNC(=N)N)C(=O)N[C@@H](CC(C)C)C(=O)N[C@@H](CC(C)C)C(=O)N[C@@H](CCC(N)=O)C(N)=O ({FITC-βAla}-HKILHRLLQ-NH2)
Selectivity ratio (Homo sapiens [7]): 1.2 | Drug uptake [8]: Active | Kd (Estrogen receptor): 118 nM | Drug uptake [9]: Active | Activity [10]: inactive | Kd (Estrogen receptor beta): 213 nM | Selectivity ratio (Homo sapiens [11]): 0.7 | Selectivity ratio (Homo sapiens [12]): 1.8 | Kd (Vitamin D3 receptor): 142 nM | Drug uptake [13]: Not Active | Kd (Progesterone receptor): 82 nM | Activity [14]: Active
